Screens as filed in PubChem.
This is a sample that favours compounds with a hit; in the whole collection about 8.9% have one here.
MT stabilizer: stabilizes microtubules in HeLa cells; HeLa tubulin immunostaining HCS, 24 h; share of cells brighter than vehicle mean+2SD; % tubulin-high responders, % at 10 µM; 200,000 compounds, 0.83% hits; AID 2205;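 active = plate Z-score above 3 for both tubulin-high and condensed-nucleus cell shares, with cell loss under 80%, at 10 µM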;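 also: anti alpha tubulin signal scored within the nucleus-defined area of each cell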
L major viab: Leishmania major promastigote growth inhibition. Leishmania major promastigotes, resazurin fluorescence viability. inhibition, % at 10 µM. 200,000 compounds, 9% hits. AID 1063; in the data active = inhibition above about 50%;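 also: promastigotes grown with compound for 44 hours at 28 °C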
HSV augment: HSV replication enhancement. HSV replication augmentation in cells, fold increase. maximum fold increase. 220,000 compounds, 0.005% hits. AID 1956; in the data active = maximum fold increase above about 1.5; inconclusive = no clear call, values can overlap the other calls; tested in PC3 cells
Dynein cargo inh: dynein cargo transport inhibition; 3617.4 mouse cells, GR-EGFP nuclear translocation imaging; test concentration mostly 20 µM; stimulated with dexamethasone, 1 µM; hits give low values; z-score, hits read low; 220,000 compounds, 0.47% hits;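 active = plate z-score of nuclear minus cytoplasmic receptor signal below a set negative limit, without overly bright fluorescence or cell loss, cut at about -3.5 in these data, passing the limit was not always enough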;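 also: z-score of nuclear minus cytoplasmic ring GR-EGFP intensity difference per well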
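Buffer or medium: tetracycline-free induction medium containing charcoal-stripped FBS / Reagent: dexamethasone agonist, 1.0 µM final, for 30 min / Technique: automated 10x imaging of fixed Hoechst-stained cells / Times: induction 48 h, compound 1 h, agonist 30 min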
bCat nuc transl: alters nuclear translocation of beta-catenin in HeLa cells; immunofluorescence imaging; nuclear translocation activity, % at 5 µM; 190,000 compounds, 0.3% hits;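 active = nuclear translocation activity above 50% at 5 µM, with a well cell count of 50 or more; inconclusive = wells under 50 cells across six images, flagged as toxic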;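 also: per-cell ratio of nuclear to cytoplasmic median beta-catenin stain intensity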
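Test system: human HeLa cells, native beta-catenin. Compound dosing: 5 µM primary single dose, 0.1% DMSO, 0.02–20 µM confirmation series. Incubation: compound exposure 24 h at 37°C. Detection: beta-catenin immunostaining with DAPI counterstain, 20x imaging, 6 fields/well. Read-out basis: Nuclear/cytoplasmic beta-catenin signal ratio, % activation.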
Each line names hits and unclear results; the compound was inactive in the other large screens.

C=C(C)Cn1c(-c2ccc(OC)cc2)nc2ccccc21	L major viab 54.5
CSc1cccc(CN2CCCC(CO)(Cc3cccc(Cl)c3)C2)c1 (centres undefined)	none
OC(CNCc1ccccc1)c1ccccc1 (centres undefined)	none (no result: MT stabilizer, L major viab, HSV augment)
Cc1cccc(Nc2nc(N)c([N+](=O)[O-])c(N3CCC(C)CC3)n2)c1	none
CNC(=S)NC1CC2CCC(C1)N2Cc1ccccc1 (centres undefined)	L major viab 86
Cc1ccc(NCC(=O)N/N=C/c2cc3ccccc3nc2Cl)cc1	L major viab 84 (no result: HSV augment)
CCCCN(CC)CCCNC(=O)Cn1nc(Cc2cccnc2)c2ccccc2c1=O	none
CCOc1ccc(NC(=S)Nc2ccccc2C2CC2)cc1	none
CCn1c(C)nc([N+](=O)[O-])c1Sc1ccc(F)cc1	none
O=C(Nc1ccon1)c1csc2ccccc12	none (no result: bCat nuc transl)
CC(C)=CC(=O)OCC(=O)Nc1ccc(Cl)cc1	none
COc1cc(CNCCO)cc(Cl)c1OCc1ccc(Cl)cc1Cl	L major viab 100.3
Cc1ccc(-c2nn3c(C)nnc3c3ccccc23)cc1S(=O)(=O)NCCO	none
CC(=O)N1CCN(c2ccc(NC(=O)c3ccc(Br)o3)cc2Cl)CC1	none
CCC1CCC2(CC1)NC(=O)N(CC(=O)Nc1cc(C)on1)C2=O (centres undefined)	L major viab 62 (no result: bCat nuc transl)
O=c1[nH]c(=O)n(-c2ccccc2)c2c1C(C(F)(F)F)(C(F)(F)F)N=C(CCC1CCCCC1)N2	L major viab 55
COc1ccc(/C=N/N2CCN(C3c4ccccc4-c4ccccc43)CC2)cc1O	L major viab 66.8
CC(c1cccs1)N(Cc1ccco1)C(=O)Nc1ccc(Cl)c(Cl)c1 (centres undefined)	none (no result: bCat nuc transl)
CSc1ccccc1C(=O)N1CCN(c2cccc(Cl)c2)CC1	MT stabilizer 21
CCOc1ccc(CCNC(=O)COC(=O)c2ccc(OC)c(OC)c2OC)cc1OCC	L major viab 65.7
CCn1c(=O)c(=O)[nH]c2cc(C(=O)NCC3CCCCC3)ccc21	L major viab 68 (no result: bCat nuc transl)
O=C(NCc1ccc2c(c1)OCO2)c1ccccn1	none
CCc1ccc(NC(=O)Cc2ccc(-n3cccc3)cc2)cc1	L major viab 86.1
O=[N+]([O-])c1cccc(/C=N/Nc2nc(N3CCCCC3)nc(N3CCCCC3)n2)c1	L major viab 76 (no result: bCat nuc transl)
COc1cnc(-c2ccccn2)nc1Sc1ccc(F)cc1	L major viab 93.8
COc1cc(CNC(C)(C)CO)cc(Br)c1OCc1ccc(Cl)cc1Cl	L major viab 99.9, bCat nuc transl inconclusive
COC(=O)CCCC1=CC2=C(c3ccccc3)C(=O)C(C)(OC(=O)C3CCCC3)C(=O)C2=CN1C1CCCC1 (centres undefined)	none (no result: MT stabilizer, L major viab)
CC(=O)Nc1ccc(Nc2cc(C(C)C)nc3c(-c4ccccc4)c(C)nn23)cc1	none (no result: MT stabilizer, L major viab)
CCc1ccccc1NC(=O)Cc1ccc(-n2cccc2)cc1	none
CCN(CC)S(=O)(=O)c1ccc(N2CCCC2)c(NS(=O)(=O)c2ccc([N+](=O)[O-])cc2)c1	none
CC(C)c1ccc(NC(=O)NC2CC3CCC(C2)N3Cc2cccs2)cc1 (centres undefined)	L major viab 73
C=CCN(Cc1nc(-c2ccc(OC)c(OC)c2)oc1C)C1CCS(=O)(=O)C1 (centres undefined)	L major viab 54
CCOc1cc(/C=N/NC(N)=S)cc(Br)c1OCc1ccccc1C	L major viab 100
CCN(Cc1cc2ccccc2[nH]c1=O)C(=O)C1CCCCC1	none
CCNc1nc(Oc2c(Cl)cccc2Cl)cc(C(F)(F)F)n1	L major viab 77 (no result: bCat nuc transl)
O=C(COC(=O)c1cnccn1)NCc1ccc(Cl)cc1	none
CCn1cc(C(=O)NCC(C)C)c(=O)c2cc(F)c(N3CCN(C)CC3)cc21	none (no result: MT stabilizer, L major viab)
c1ccc(NC2=Nc3cccc4cccc2c34)cc1	none
CCCn1c(Nc2nc3ccccc3n2C)nc2ccccc21	none
CC(C)NC(=O)C1CCN(C2CCN(Cc3ccc4cccc(F)c4n3)CC2)CC1	L major viab 73
OCCC1CN(Cc2cccc3nccnc23)CCN1Cc1ccc(F)c(F)c1 (centres undefined)	none
CN(C)CCNC(=O)c1ccc(COc2ccc(Cl)cc2Cl)cc1	L major viab 99.0
NNc1nc(N)c2c(n1)-c1ccccc1CC21CCCC1	L major viab 100
O=S(=O)(Nc1nc2ccccc2nc1N1CCN(c2ccccn2)CC1)c1ccc(Cl)cc1	L major viab 66
O=C(c1ccco1)N1CCN(CCCCOc2ccc(F)cc2)CC1	L major viab 91
c1coc(CNc2nc(N3CCCCC3)nc3ccccc23)c1	L major viab 96
Cn1c(=O)n(C)c2cc(NC(=O)c3cccc([N+](=O)[O-])c3)c(Br)cc21	L major viab 60
COc1cc(CN2CCC(C(=O)N3CCCC(C)C3)CC2)cc(Br)c1O (centres undefined)	L major viab 76
O=C(c1cc2c(s1)CCCC2)N1CCN(Cc2ccc3c(c2)OCO3)CC1	L major viab 94
COc1ccc(N2CCN(C(CNS(=O)(=O)c3cc(F)ccc3F)c3cccnc3)CC2)cc1 (centres undefined)	L major viab 99 (no result: HSV augment, bCat nuc transl)
Nc1cc2c(cc1C(=O)c1cccc(Br)c1)OCCO2	MT stabilizer 16
CCOC(=O)C1CCN(C(c2cc3ccc(C)c(C)c3[nH]c2=O)c2nnnn2C2CCCCC2)CC1 (centres undefined)	L major viab 86
CCOC(=O)N1CCN(c2ncc(C(F)(F)F)cc2Cl)CC1	none
COc1ccc(Nc2cc(C)nc(NCc3ccccc3)n2)cc1	none (no result: MT stabilizer, L major viab)
Cc1cc(C)c2nc(NNC(=O)c3ccc(S(=O)(=O)N4CC(C)CC(C)C4)cc3)sc2c1 (centres undefined)	L major viab 98.8
CCC1CCCCN1CCCn1c(=S)[nH]c2ccccc2c1=O (centres undefined)	L major viab 97
Nc1c(C(=O)c2ccc(Br)cc2)oc2ccccc12	none
Cc1cccc(Nc2nnc(SCC(=O)Nc3ncc(C(F)(F)F)cc3Cl)s2)c1C	none
CC(C)(CO)CNC(=O)c1ccc(OC2CCN(C(=O)C3CC3)CC2)cc1	none
Cc1cc(N2CCCCC2)nc2ccccc12	none
Cc1onc(-c2ccccc2Cl)c1C(=O)N1CC(C)OC(C)C1 (centres undefined)	none
CCn1nc(C)c(/C=N/NC(=O)CSc2ccccn2)c1C	none (no result: MT stabilizer, L major viab)
CC(C)C(C)NC(=O)COc1ccc(S(=O)(=O)N2CCOCC2)cc1Cl (centres undefined)	none
Cc1cc(Br)ccc1NC(=O)CN1C(=O)C2C3CC(c4ccccc4)C(C3)C2C1=O (centres undefined)	L major viab 55 (no result: HSV augment)
CCN1C(=O)C(CC(=O)Nc2ccc(OC)cc2)N(Cc2cccnc2)C1=S (centres undefined)	none (no result: bCat nuc transl)
CCn1cc(Cl)c(C(=O)N2N=C(c3ccc4ccccc4c3)CC2c2ccccc2O)n1 (centres undefined)	L major viab 73 (no result: bCat nuc transl)
CN(C)c1ccnc(C(=O)O)c1	none
Cc1cc(C(=O)Nc2ccccc2C(=O)N2CCCCC2)ccc1[N+](=O)[O-]	none
COc1ccc2c(c1)[N+](C)(C)C(C)(C)C=C2C	none
